≈ marks a conversion by molar mass, not a printed value. Where a SMILES comes first, the peptide text is derived from it.
How the values were obtained:
[1] = system: Bacillus subtilis; assay: Bactericidal activity against Bacillus subtilis DSM 347 after 24 hrs; format: functional; conditions: DSM 347, 24 h
Outline: (§1)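 MBC: after the 17 h LB broth dilution growth assay (1.6 x 10^6 cells/ml, 37°C, shaking), 200 µl from wells at or above the MIC was spread on LB agar. Plates were incubated 24 h at 37°C and colonies counted. MBC is the lowest concentration giving no colonies. Triplicate.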

[2] = system: Escherichia coli; assay: Antimicrobial activity against Escherichia coli DH5[alpha] after 17 hrs; format: functional
Outline: (§2)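 Mid-log cells (OD600 0.4 to 0.5, grown in LB at 37°C, 180 rpm) in LB at 1.6 x 10^6 cells/ml. Soluble peptides were tested in microtiter wells at 100 to 0.05 µM (twofold dilutions). Resin-bound peptides were tested in tubes at 0.5 to 80 mg/ml resin with horizontal shaking. Incubation 37°C, 180 rpm; A600 read at 17 h; triplicate. Resin MICs were converted to mM using peptide loading per mg resin.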

[3] = system: Bacillus subtilis; assay: Antimicrobial activity against Bacillus subtilis DSM 347 after 17 hrs; format: functional; conditions: DSM 347, 17 h; outline: as §2
[4] = system: Escherichia coli; assay: Bactericidal activity against Escherichia coli DH5[alpha] after 24 hrs; format: functional; outline: as §1
[5] = Cytotoxicity against human RBC assessed as hemolytic activity after 30 mins by spectrophotometry; format: cell-based; conditions: erythrocyte, 0.5 h
Outline: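 Human RBCs were washed in 10 mM Tris, 150 mM NaCl, pH 7.4 and incubated at 2.5 x 10^8 cells/ml with peptide in 1 ml buffer for 30 min with gentle shaking. Samples were ice-cooled and centrifuged (2,000 x g, 4°C, 5 min); supernatant was diluted in 0.5% NH4OH and read at OD540. 0.5% NH4OH served as 100% lysis. EC25 was taken from dose-response curves.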

Structure (SMILES)	MBC [1]	MIC [2]	MIC [3]	MBC [4]	EC25 [5]
CC(C)C[C@H](NC(=O)[C@H](C)NC(=O)[C@H](CCCCN)NC(=O)[C@H](CC(C)C)NC(=O)[C@H](C)NC(=O)[C@H](CC(C)C)NC(=O)[C@H](CCCCN)NC(=O)[C@H](CC(C)C)NC(=O)[C@H](C)NC(=O)[C@H](CC(C)C)NC(=O)[C@@H](N)CCCCN)C(=O)N[C@@H](CCCCN)C(=O)N[C@@H](C)C(=O)N[C@@H](C)C(=O)N[C@@H](CC(C)C)C(=O)N[C@@H](CCCCN)C(=O)N[C@@H](CC(C)C)C(=O)N[C@@H](C)C(N)=O	0.8 µM (≈ 1.5 µg/mL)	1.6 µM (≈ 3 µg/mL)	0.8 µM (≈ 1.5 µg/mL)	1.6 µM (≈ 3 µg/mL)	13.1 µM
CC(=O)N[C@@H](CCCCN)C(=O)N[C@@H](CC(C)C)C(=O)N[C@@H](C)C(=O)N[C@@H](CC(C)C)C(=O)N[C@@H](CCCCN)C(=O)N[C@@H](CC(C)C)C(=O)N[C@@H](C)C(=O)N[C@@H](CC(C)C)C(=O)N[C@@H](CCCCN)C(=O)N[C@@H](C)C(=O)N[C@@H](CC(C)C)C(=O)N[C@@H](CCCCN)C(=O)N[C@@H](C)C(=O)N[C@@H](C)C(=O)N[C@@H](CC(C)C)C(=O)N[C@@H](CCCCN)C(=O)N[C@@H](CC(C)C)C(=O)N[C@@H](C)C(N)=O	0.8 µM (≈ 1.53 µg/mL)	12.5 µM (≈ 24 µg/mL)	0.8 µM (≈ 1.53 µg/mL)	12.5 µM (≈ 24 µg/mL)	9.1 µM
CC[C@H](C)[C@H](NC(=O)CNC(C)=O)C(=O)NCC(=O)N[C@@H](CCCCN)C(=O)N[C@@H](Cc1ccccc1)C(=O)N[C@H](C(=O)N[C@@H](Cc1cnc[nH]1)C(=O)N[C@@H](C)C(=O)N[C@H](C(=O)N[C@@H](CCCCN)C(=O)N[C@@H](CCCCN)C(=O)N[C@@H](Cc1c[nH]c2ccccc12)C(=O)NCC(=O)N[C@@H](CCCCN)C(=O)N[C@H](C(=O)N[C@@H](Cc1ccccc1)C(=O)N[C@H](C(=O)NCC(=O)N[C@@H](CCC(=O)O)C(=O)N[C@H](C(=O)N[C@@H](C)C(=O)N[C@@H](CCCCN)C(=O)N[C@@H](CO)C(N)=O)[C@@H](C)CC)[C@@H](C)CC)[C@@H](C)O)C(C)C)[C@@H](C)CC (Ac-GIGKFIHAVKKWGKTFIGEIAKS-NH2)	1.6 µM (≈ 4.09 µg/mL)	3.1 µM (≈ 7.93 µg/mL)	1.6 µM (≈ 4.09 µg/mL)	3.1 µM (≈ 7.93 µg/mL)	> 400 µM
CC[C@H](C)[C@H](NC(=O)CN)C(=O)NCC(=O)N[C@@H](CCCCN)C(=O)N[C@@H](Cc1ccccc1)C(=O)N[C@H](C(=O)N[C@@H](Cc1cnc[nH]1)C(=O)N[C@@H](C)C(=O)N[C@H](C(=O)N[C@@H](CCCCN)C(=O)N[C@@H](CCCCN)C(=O)N[C@@H](Cc1c[nH]c2ccccc12)C(=O)NCC(=O)N[C@@H](CCCCN)C(=O)N[C@H](C(=O)N[C@@H](Cc1ccccc1)C(=O)N[C@H](C(=O)NCC(=O)N[C@@H](CCC(=O)O)C(=O)N[C@H](C(=O)N[C@@H](C)C(=O)N[C@@H](CCCCN)C(=O)N[C@@H](CO)C(N)=O)[C@@H](C)CC)[C@@H](C)CC)[C@@H](C)O)C(C)C)[C@@H](C)CC (H-GIGKFIHAVKKWGKTFIGEIAKS-NH2)	1.6 µM (≈ 4.02 µg/mL)	0.8 µM (≈ 2.01 µg/mL)	1.6 µM (≈ 4.02 µg/mL)	0.8 µM (≈ 2.01 µg/mL)	334 µM
